# Screens (PubChem)
# In the library only some 0.63% were active in any assay of this set; here they are far more common.
# STK33 kinase inh: inhibitors of purified STK33 kinase, primary screen, biochemical, ADP-Glo luminescence, homogeneous, cell-free; Serine/threonine-protein kinase 33 (Homo sapiens), Q9BYT3; MBP phosphorylation; inhibition, % at 10 µM; actives 0.073% (n = 320,000); AID 2661, 2010;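 active = inhibition at or above 25%, using the most active replicate where run in duplicate; inactive = inhibition below 25%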
# MT1-MMP act inh: blockers of MT1-MMP proenzyme processing, primary screen, HT1080 RFP-PRO-GFP cells, GFP/RFP fluorescence; GFP/RFP ratio fluorescence, overnight; percent of plate control window, DMSO zero; GFP/RFP ratio change, % at 20 µM; actives 0.061% (n = 360,000);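 active = GFP/RFP ratio change of at least 30% with cell ATP level not reduced by more than half and red fluorescence within 50% of control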
#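 Assay system: RFP-PRO-GFP reporter HT1080 cells; read-out basis: GFP/RFP fluorescence ratio; benchmarks: DMSO wells and RFP-L50D-GFP cells; doses: 20 µM single dose, 1% DMSO; schedule: overnight cell settling, then overnight compound exposure, 37 °C, 5% CO2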
# Pemphigus Ab inh: inhibitors of pemphigus antibody binding to DSG3, primary screen, biochemical, bead-based, flow cytometry, scFv-GFP | AID 588358, 2011 | binding (percent of control), % at 10 µM | actives 0.48% (n = 310,000) | Desmoglein-3 (Homo sapiens), P32926 | DSG3-coupled beads, scFv-anti-DSG3-GFP binding; active compounds read low;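 active = binding more than 3 SD below its plate's average and above zero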;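 also: hits lower antibody fragment binding to DSG3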
# GSK3B inh: human GSK3beta kinase inhibitors, primary screen, biochemical, cell-free homogeneous, HTS. AID 2097, 2009. GST-GSK3beta kinase, ADP-Glo luminescence, 60 min; active compounds read low. actives 0.038% (n = 300,000). activity score (negative = inhibition), % at 10 µM;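 active = more than half of replicate wells score below -50%, meaning over 50% inhibition versus plate controls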;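 also: 0% = median DMSO wells and -100% = median GW8510 positive control wells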
#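 Test system: GST-tagged human GSK3beta kinase, cell-free; evaluation: activity score scaled between in-plate DMSO and GW8510 controls; measured by: ADP-Glo luminescence; incubation: 60 min reaction, RT; benchmarks: DMSO and 20 µM GW8510; reagent: peptide substrate plus 25 µM ATP (final); medium: Tris/MgCl2 kinase buffer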
# GSK3 alpha inh: blockers of GSK3A enzyme activity – biochemical, luminescence, cell-free homogeneous, HTS, primary screen. GSK-3 alpha kinase, ADP-Glo luminescence, 60 min. actives 0.1% (n = 320,000). AID 2650, 2010. inhibition, % at 10 µM. Glycogen synthase kinase-3 alpha (Homo sapiens), P49840;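 active = more than half of replicates show inhibition above 20%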;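 also: GST-tagged GSK-3 alpha with peptide substrate and 25 µM ATP; 0% = DMSO neutral wells and 100% = GW8510 positive control wells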
# Starred values were filed as active, the others as inactive; x = not tested or not shown.
SMILES,STK33 kinase inh,MT1-MMP act inh,Pemphigus Ab inh,GSK3B inh,GSK3 alpha inh
CN(C)c1ccc(C(=O)c2ccc(O)cc2O)cc1,1,-2,x,0,11
O=C(Nc1sccc1C(=O)N1CCOCC1)c1cccnc1,-1,-1,97,-31,54*
Cc1ccc(-c2nc3cc(C)c(Br)c(C)n3c2Cc2ccsc2)cc1,x,-4,x,x,x
Cc1cccc(-c2cc(C(=O)Nc3c(C)n(C)n(-c4ccccc4)c3=O)c3ccccc3n2)c1,-1,-2,101,0,0
CCC(Sc1ccc2nnc(-c3ccc(OC)c(OC)c3)n2n1)C(=O)O (stereo unspecified),38*,8,108,0,19
CSCCC(NS(=O)(=O)c1ccc(Cl)cc1)C(=O)O (stereo unspecified),-2,2,108,0,x
COc1cccc(-c2nc(NCc3ccco3)c3ccccc3n2)c1O,1,6,64*,2,8
CC1(C)Cc2cccc(C(=O)Nc3ccc(Cl)cc3)c2O1,-1,0,119,1,2
CC(C)(O)C#Cc1ccc(N2C(c3ccsc3)=Cc3ccc(F)cc3C2c2c[nH]c3ccccc23)cc1 (stereo unspecified),x,-14,x,x,x
O=C(CSc1nc2ccccc2n1CCc1ccccc1)c1ccc(O)c(O)c1,x,3,72*,x,x
Cc1cc(C)nc(NC(=O)Nc2ccc3c(c2)OCO3)c1,3,4,81,6,2
CC(=O)c1cccc(S(=O)(=O)NCC(C)(C)N2CCOCC2)c1,1,4,96,-2,-4
CN(C)/C=C/c1c([N+](=O)[O-])c2ccc(O)cc2n1-c1ccccc1,-2,-15,78,-56*,56*
COc1ccc(NC(=O)CSc2nc3c([nH]c4ccccc43)c(=O)n2C)c(OC)c1,0,2,49*,4,-1
CCOC(=O)C1(CCOc2ccccc2)CCN(CC(O)CO)CC1 (stereo unspecified),0,-1,90*,4,0
CCc1nc2ccc(C(=O)NC3CCN(Cc4ccccc4)CC3)cn2c1N(C)Cc1cc2ccccc2s1,x,-4,x,x,x
O=C(Cc1cccc2ccccc12)N/N=C/c1ccc(O)c([N+](=O)[O-])c1,0,3,103,3,-1
O=C(CNc1ccc(F)cc1)N/N=C1\CCc2ccccc21,0,2,110,-1,2
CCn1c(CC(=O)Nc2ccc(F)cc2)nnc1SCC(=O)NC1=NCCS1,-2,1,-62*,2,1
Cc1cc(F)cc(-c2cc(C(=O)NCc3ccccn3)[nH]n2)c1,x,-1,x,x,x
OCc1nnn(-c2ccccc2)c1CO,-1,-1,95,-2,-4
CCN1C(=O)/C(=C2/C=Cc3ccccc3N2CC)SC1=S,0,18,96,-1,1
COc1ccc(NC(=O)c2cc(-c3sc(NC(=O)c4ccccc4)nc3C)n(-c3ccc(Br)cc3)n2)cc1,x,-2,x,x,x
CCN1CCN(C(=O)c2ccc(CS(=O)Cc3ccc(C)cc3)o2)CC1 (stereo unspecified),-1,-1,74*,1,-1
COCOCCn1cc(CN2CCS(=O)(=O)N(Cc3ccc(-c4ccc(Cl)c(Cl)c4)cc3)C(C)C2=O)nn1 (stereo unspecified),x,-6,127,x,x
SMILES,STK33 kinase inh,MT1-MMP act inh,Pemphigus Ab inh,GSK3B inh,GSK3 alpha inh
Cc1cc(NC(=O)CCCN2C(=O)c3cccc4cccc(c34)C2=O)no1,-1,-1,92*,3,1
CCCCCCCCN1C(=O)[C@H](CC(=O)N2CCN(C(=O)C3CC3)CC2)C[C@@]2(C(=O)OCC)CCCC=C12,x,19,x,x,x
Oc1ccc(-c2nc3ncccn3c2Nc2ccc3c(c2)OCO3)cc1,2,-2,104,-1,53*
O=S(=O)(c1ccccc1)N1CCN(CC(O)COc2ccc3c(c2)CCC3)CC1 (stereo unspecified),-1,4,79*,3,0
CC(CC(=O)Nc1ncc([N+](=O)[O-])s1)c1ccccc1 (stereo unspecified),-2,-5,111,-20,52*
CCCCCCCCN1C(=O)[C@H](CC(=O)NCCCOCCCC)C[C@@]2(C(=O)OC)CC(C)(C)CC=C12,x,-3,x,x,x
COc1ccc(NC(=O)COC(=O)CCc2ccccc2)c(OC)c1,-2,-3,48*,-15,0
N#Cc1ccc(-c2ccc(F)cc2)nc1Oc1ccccc1,-1,-5,83,1,0
C/C(=N/Nc1ccnc2cc(Cl)ccc12)c1ccc(N)cc1,6,9,x,-1,0
O=C(C[C@@H]1C=C[C@H](NC(=O)Cc2ccccn2)[C@@H](CO)O1)NCCc1ccccc1,x,4,x,x,x
CCn1c2ccc(C)cc2c2nc3cc(C(=O)O)ccc3nc21,57*,2,105,-5,28
CCOC(=O)C(=C1Nc2ccccc2N1)n1c(-c2cccnc2)nc2ccccc21,x,3,x,x,x
CSCCC(C(=O)Nc1c(C)cccc1C)N1CCN(C/C=C/c2ccccc2)CC1 (stereo unspecified),x,3,x,x,x
COc1cc(/C=N/Nc2ccccc2[N+](=O)[O-])cc(OC)c1O,-1,12,91,0,6
Cc1ccc(C(=O)N/N=C\c2ccc(-c3ccc(Cl)cc3)o2)cn1,-1,2,92*,6,2
c1ccc2sc(NC3=NCN(CCN4CCOCC4)CN3)nc2c1,-2,2,78*,1,-1
COc1ccc(OC)c(N)c1,0,37*,x,2,0
CCCCOCCCNC(=O)C[C@@H]1C[C@@]2(C(=O)OC)CC(C)(C)CC=C2N(Cc2ccccc2)C1=O,x,1,x,x,x
COc1ccccc1-n1cnc2c(c1=O)c1nc3ccccc3nc1n2-c1ccc(C)c(C)c1,x,-2,35*,1,x
CCN(c1ccccc1)S(=O)(=O)c1ccc(Cl)c(NC(=O)c2ccc(=O)[nH]n2)c1,-1,-2,21*,x,-2
Cc1nnc(NC(=O)CSc2cn(Cc3ccccc3)c3ccccc23)s1,0,2,-20*,0,1
O=C(Cn1c2ccccc2c2nc3n(c(=O)c21)CCS3)Nc1ccccc1C(F)(F)F,-1,x,93*,-2,0
COc1cccc(-c2nc(NCc3ccccc3)c3ccccc3n2)c1O,-2,3,98,4,0
COC(=O)c1ccc(COc2ccccc2/C=C/C(=O)c2ccc(OCC(=O)O)cc2)cc1,50*,-7,110,-8,-2
